Test results as given in ChEMBL document CHEMBL1156797, “Synthesis and antiplasmodial activity of new indolone N-oxide derivatives” (J Med Chem, 2010).
pIC50: −log10 of the molar value.

System: Plasmodium falciparum
Experiment: Resistance index, ratio of IC50 for chloroquine-resistant Plasmodium falciparum FcB1 to IC50 for drug-sensitive Plasmodium falciparum 3D7
Format: functional
Settings: not given; call rule not given here

Point of comparison: `O=C1C(c2ccc(Cl)c(Cl)c2)=[N+]([O-])c2ccccc21`, “Ratio IC50” value 1.6. Against it:
- COc1ccc2c(c1)C(=O)C(c1cccc(Cl)c1)=[N+]2[O-] — lower, 0.2
- COc1ccc2c(c1)C(=O)C(c1ccc(C(F)(F)F)cc1)=[N+]2[O-] — higher, 86
- COc1ccc(C2=[N+]([O-])c3ccc(OC)cc3C2=O)cc1 — lower, 0.5
- C[C@H]1[C@H](OC(=O)CCC(=O)[O-])O[C@@H]2O[C@@]3(C)CC[C@H]4[C@H](C)CC[C@@H]1[C@@]24OO3.[Na+] [SODIUM ARESUNATE] — lower, 1.5

System: Plasmodium falciparum
Experiment: Antimalarial activity against Plasmodium falciparum K1 assessed as [3H]hypoxanthine incorporation by scintillation counting
Format: functional, organism-based
Settings: not given

Point of comparison: `O=C1C(c2ccc(Cl)c(Cl)c2)=[N+]([O-])c2ccccc21`, pIC50 7.10. Against it:
- COc1ccc2c(c1)C(=O)C(c1cccc(Cl)c1)=[N+]2[O-] — within 0.2 log units, 7.02
- COc1ccc2c(c1)C(=O)C(c1ccc(C(F)(F)F)cc1)=[N+]2[O-] — 1.62 log units higher, 8.72
- COc1ccc(C2=[N+]([O-])c3ccc(OC)cc3C2=O)cc1 — 0.70 log units higher, 7.80
- C[C@H]1[C@H](OC(=O)CCC(=O)[O-])O[C@@H]2O[C@@]3(C)CC[C@H]4[C@H](C)CC[C@@H]1[C@@]24OO3.[Na+] [SODIUM ARESUNATE] — 1.30 log units higher, 8.40

System: not listed separately
Experiment: Cytotoxicity against human MCF7 cells after 48 hrs by MTT assay
Format: cell-based
Settings: not given

Point of comparison: `CCN(CC)CCCC(C)Nc1ccnc2cc(Cl)ccc12` (stereo not given) [CHLOROQUINE], CC50 at 48 h 19400 nM. Against it:
- COc1ccc2c(c1)C(=O)C(c1cccc(Cl)c1)=[N+]2[O-] — 3.7-fold lower, 5200 nM
- O=C1C(c2ccccc2)=[N+]([O-])c2ccccc21 — within 1.5-fold, 19500 nM
- O=C1C(c2ccc(Cl)c(Cl)c2)=[N+]([O-])c2ccccc21 — within 1.5-fold, 13700 nM
- COc1ccc2c(c1)C(=O)C(c1ccc(C(F)(F)F)cc1)=[N+]2[O-] — 1.7-fold lower, 11700 nM
- COc1ccc2cc(C3=[N+]([O-])c4ccccc4C3=O)ccc2c1 — within 1.5-fold, 15300 nM
- CCOc1ccc(C2=[N+]([O-])c3cc4c(cc3C2=O)OCO4)cc1 — 2.7-fold higher, 51900 nM
- COc1ccc(C2=[N+]([O-])c3ccc(OC)cc3C2=O)cc1 — higher, > 35300 nM
- C[C@H]1[C@H](OC(=O)CCC(=O)[O-])O[C@@H]2O[C@@]3(C)CC[C@H]4[C@H](C)CC[C@@H]1[C@@]24OO3.[Na+] [SODIUM ARESUNATE] — 2-fold lower, 9800 nM

System: not listed separately
Experiment: Selectivity index, ratio of CC50 for human MCF7 cells to IC50 for chloroquine-resistant Plasmodium falciparum FcB1
Format: functional
Settings: not given
In short: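 XTT 0.5 mg/mL added for 180 min, formazan read at 450 nm, value taken from dose–response curves, two experiments in triplicate. This CC50 is divided by the FcB1 IC50 to give the index.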

Point of comparison: `CCOc1ccc(C2=[N+]([O-])c3cc4c(cc3C2=O)OCO4)cc1`, “Ratio CC50/IC50” value 332. Against it:
- COc1ccc2c(c1)C(=O)C(c1cccc(Cl)c1)=[N+]2[O-] — lower, 248
- O=C1C(c2ccccc2)=[N+]([O-])c2ccccc21 — lower, 22
- O=C1C(c2ccc(Cl)c(Cl)c2)=[N+]([O-])c2ccccc21 — lower, 88
- COc1ccc2c(c1)C(=O)C(c1ccc(C(F)(F)F)cc1)=[N+]2[O-] — lower, 273
- C[C@H]1[C@H](OC(=O)CCC(=O)[O-])O[C@@H]2O[C@@]3(C)CC[C@H]4[C@H](C)CC[C@@H]1[C@@]24OO3.[Na+] [SODIUM ARESUNATE] — higher, 1633

With `COc1ccc(C2=[N+]([O-])c3ccc(OC)cc3C2=O)cc1` the “Ratio CC50/IC50” value was >882.

System: Plasmodium berghei
Experiment: Antimalarial activity against Plasmodium berghei NK65 infected Swiss mice (Mus musculus) assessed as reduction in parasitemia at 10 mg/kg, intraperitoneally after 3 days measured on day 4
Parameters: scale not given: the % may be the effect or the level left
Settings: route intraperitoneal

`CCN(CC)CCCC(C)Nc1ccnc2cc(Cl)ccc12` (stereo not given) [CHLOROQUINE] gave an Activity of 100%.

System: Plasmodium falciparum
Experiment: Antimalarial activity against chloroquine-resistant Plasmodium falciparum FcB1 assessed as [3H]hypoxanthine incorporation after 48 hrs by beta-counter
Format: functional, organism-based
Settings: FcB1/Columbia
In short: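 Primary assay (Toulouse) on FcB1 cultured in RPMI with 25 mM HEPES and 10% human serum, O RBCs. Serial dilutions in triplicate, 2% parasitaemia, 2% haematocrit, 48 h at 37 °C, 5% CO2. [3H]-hypoxanthine added at 24 h, freeze-thaw harvest, β-counting. IC50 by linear regression on the linear segment of the semilog inhibition curve. Three independent repeats.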

Point of comparison: `COc1ccc2c(c1)C(=O)C(c1cccc(Cl)c1)=[N+]2[O-]`, pIC50 7.68. Against it:
- O=C1C(c2ccccc2)=[N+]([O-])c2ccccc21 — 1.63 log units lower, 6.05
- O=C1C(c2ccc(Cl)c(Cl)c2)=[N+]([O-])c2ccccc21 — 0.87 log units lower, 6.81
- COc1ccc2c(c1)C(=O)C(c1ccc(C(F)(F)F)cc1)=[N+]2[O-] — 0.31 log units lower, 7.37
- CCOc1ccc(C2=[N+]([O-])c3cc4c(cc3C2=O)OCO4)cc1 — 0.87 log units lower, 6.81
- COc1ccc(C2=[N+]([O-])c3ccc(OC)cc3C2=O)cc1 — 0.28 log units lower, 7.40
- C[C@H]1[C@H](OC(=O)CCC(=O)[O-])O[C@@H]2O[C@@]3(C)CC[C@H]4[C@H](C)CC[C@@H]1[C@@]24OO3.[Na+] [SODIUM ARESUNATE] — 0.54 log units higher, 8.22

System: not listed separately
Experiment: Selectivity index, ratio of CC50 for human KB cells to IC50 for drug-sensitive Plasmodium falciparum 3D7
Format: functional
Settings: not given
In short: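 The 3D7 value came from [3H]hypoxanthine incorporation: synchronized culture at 0.5% parasitaemia, 2.5% hematocrit, Albumax-supplemented medium, 2-fold dilutions from 100 to 0.05 μM in triplicate, label added at 24 h and harvested at 48 h.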

Point of comparison: `COc1ccc2cc(C3=[N+]([O-])c4ccccc4C3=O)ccc2c1`, “Ratio CC50/IC50” value 2589. Against it:
- COc1ccc2c(c1)C(=O)C(c1cccc(Cl)c1)=[N+]2[O-] — lower, 688
- O=C1C(c2ccc(Cl)c(Cl)c2)=[N+]([O-])c2ccccc21 — higher, 5816
- COc1ccc(C2=[N+]([O-])c3ccc(OC)cc3C2=O)cc1 — higher, 10658
- C[C@H]1[C@H](OC(=O)CCC(=O)[O-])O[C@@H]2O[C@@]3(C)CC[C@H]4[C@H](C)CC[C@@H]1[C@@]24OO3.[Na+] [SODIUM ARESUNATE] — higher, 9045

In the case of `COc1ccc2c(c1)C(=O)C(c1ccc(C(F)(F)F)cc1)=[N+]2[O-]`, the “Ratio CC50/IC50” value was >220.

System: Plasmodium falciparum
Experiment: Resistance index, ratio of IC50 for chloroquine-resistant Plasmodium falciparum K1 to IC50 for drug-sensitive Plasmodium falciparum 3D7
Format: functional
Settings: not given

Point of comparison: `COc1ccc2c(c1)C(=O)C(c1ccc(C(F)(F)F)cc1)=[N+]2[O-]`, “Ratio IC50” value 3.8. Against it:
- COc1ccc2c(c1)C(=O)C(c1cccc(Cl)c1)=[N+]2[O-] — lower, 0.7
- O=C1C(c2ccc(Cl)c(Cl)c2)=[N+]([O-])c2ccccc21 — lower, 0.8
- COc1ccc(C2=[N+]([O-])c3ccc(OC)cc3C2=O)cc1 — lower, 0.2
- C[C@H]1[C@H](OC(=O)CCC(=O)[O-])O[C@@H]2O[C@@]3(C)CC[C@H]4[C@H](C)CC[C@@H]1[C@@]24OO3.[Na+] [SODIUM ARESUNATE] — lower, 1

System: not listed separately
Experiment: Cytotoxicity against human KB cells after 72 hrs by alamar blue assay
Format: cell-based
Settings: not given
In short: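 KB cells were seeded at 4×10^4 cells/mL in RPMI 1640 with 10% heat-inactivated FCS and left 24 h at 37 °C, 5% CO2. A dilution series was added in triplicate for 72 h, then AlamarBlue for 2–4 h. Fluorescence was read at ex 530/em 585 nm, with podophyllotoxin as positive control and values from curve fitting.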

Point of comparison: `O=C1C(c2ccc(Cl)c(Cl)c2)=[N+]([O-])c2ccccc21`, CC50 at 72 h 570000 nM. Against it:
- COc1ccc2c(c1)C(=O)C(c1cccc(Cl)c1)=[N+]2[O-] — 8.9-fold lower, 64000 nM
- COc1ccc2c(c1)C(=O)C(c1ccc(C(F)(F)F)cc1)=[N+]2[O-] — 5.2-fold lower, 110000 nM
- COc1ccc2cc(C3=[N+]([O-])c4ccccc4C3=O)ccc2c1 — 2.4-fold lower, 233000 nM
- COc1ccc(C2=[N+]([O-])c3ccc(OC)cc3C2=O)cc1 — 1.5-fold higher, 874000 nM
- CCN(CC)CCCC(C)Nc1ccnc2cc(Cl)ccc12 (stereo not given) [CHLOROQUINE] — 13-fold lower, 44000 nM
- C[C@H]1[C@H](OC(=O)CCC(=O)[O-])O[C@@H]2O[C@@]3(C)CC[C@H]4[C@H](C)CC[C@@H]1[C@@]24OO3.[Na+] [SODIUM ARESUNATE] — 16-fold lower, 36200 nM

System: not listed separately
Experiment: Inhibition of beta-hematin formation assessed as biocrystallization by UV-visible assay
Format: functional
Settings: not given

For `O=C1C(c2ccccc2)=[N+]([O-])c2ccccc21`, the IC50 was “Not Active”.
In the case of `CCOc1ccc(C2=[N+]([O-])c3cc4c(cc3C2=O)OCO4)cc1`, the IC50 was “Not Active”.

System: Plasmodium berghei
Experiment: Antimalarial activity against Plasmodium berghei NK65 infected Swiss mice (Mus musculus) assessed as reduction in parasitemia treated intraperitoneally for 3 days measured on day 4
Settings: NK65, ip

`CCN(CC)CCCC(C)Nc1ccnc2cc(Cl)ccc12` (stereo not given) [CHLOROQUINE] gave an ED50 of 3 mg/kg.

System: Plasmodium falciparum
Experiment: Antimalarial activity against drug-sensitive Plasmodium falciparum 3D7 assessed as [3H]hypoxanthine incorporation by scintillation counting
Format: functional, organism-based
Settings: not given

Point of comparison: `COc1ccc2c(c1)C(=O)C(c1cccc(Cl)c1)=[N+]2[O-]`, pIC50 6.86. Against it:
- O=C1C(c2ccc(Cl)c(Cl)c2)=[N+]([O-])c2ccccc21 — within 0.2 log units, 7.01
- COc1ccc2c(c1)C(=O)C(c1ccc(C(F)(F)F)cc1)=[N+]2[O-] — higher, > 9.30
- COc1ccc(C2=[N+]([O-])c3ccc(OC)cc3C2=O)cc1 — 0.23 log units higher, 7.09
- C[C@H]1[C@H](OC(=O)CCC(=O)[O-])O[C@@H]2O[C@@]3(C)CC[C@H]4[C@H](C)CC[C@@H]1[C@@]24OO3.[Na+] [SODIUM ARESUNATE] — 1.54 log units higher, 8.40
